Results as given in ChEMBL document CHEMBL4689842, “EUbOPEN Chemogenomics Library wave 1” (2021).

Columns and labels:
[1] = tested on: U2OS; test: Multiplex assay against U2OS; assay type: toxicity, cell-based; settings: human
In short: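 Four dyes were applied at seeding to live cells: Hoechst33342, BioTracker Green Microtubule Cytoskeleton Dye, MitoTracker Red and Annexin V Alexa Fluor 680. Imaging after compound addition used a CQ1 microscope at 37°C and 5% CO2. CellPathfinder machine-learning gating then sorted cells into Hoechst high-intensity objects or normal cells, normal cells into healthy, pyknosed or fragmented nuclei, and pyknosed cells into mitotic or apoptotic, with tubulin, mitochondrial-mass and membrane-permeability phenotypes given as per cents of healthy-nucleus cells.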

[2] = tested on: U2OS; test: Incucyte cell viability with U2OS; assay type: toxicity, cell-based; settings: human, 10 µM, compound concentration 10 uM; also: filed as whole numbers so only -1 and 0 and 1 occur
[3] = 12 h, 1 µM, compound concentration 1 uM, replicate 1
[4] = 12 h, 1 µM, compound concentration 1 uM, replicate 2
[5] = 12 h, 10 µM, compound concentration 10 uM, replicate 1
[6] = 12 h, 10 µM, compound concentration 10 uM, replicate 2
[7] = 24 h, 1 µM, compound concentration 1 uM, replicate 1
[8] = 24 h, 1 µM, compound concentration 1 uM, replicate 2
[9] = 24 h, 10 µM, compound concentration 10 uM, replicate 1
[10] = 24 h, 10 µM, compound concentration 10 uM, replicate 2

## N#Cc1cnc(Nc2cc(NC[C@H]3CNCCO3)c(C(F)(F)F)cn2)cn1 [SRA-737]
[1]; [3]
  Population Apoptotic (%): 18%
  Population Fragmented Nuclei (%): 0%
  Population Healthy Nuclei (%): 89%
  Population Hoechst High Intensity Objects (%): 6%
  Population Membrane Permeable-Phenotype (%): 7%
  Population Mitochondria Different-Phenotype (%): 14%
  Population Mitotic Cells (%): 81%
  Population Normal (%): 93%
  Population Pyknosed Nuclei (%): 9%
  Population Tubulin-Different-Phenotype (%): 26%
  Total Cell Count: 249
[1]; [4]
  Population Apoptotic (%): 16%
  Population Fragmented Nuclei (%): 4%
  Population Healthy Nuclei (%): 90%
  Population Hoechst High Intensity Objects (%): 9%
  Population Membrane Permeable-Phenotype (%): 10%
  Population Mitochondria Different-Phenotype (%): 18%
  Population Mitotic Cells (%): 83%
  Population Normal (%): 90%
  Population Pyknosed Nuclei (%): 4%
  Population Tubulin-Different-Phenotype (%): 30%
  Total Cell Count: 142
[1]; [5]
  Population Apoptotic (%): 50%
  Population Fragmented Nuclei (%): 5%
  Population Healthy Nuclei (%): 87%
  Population Hoechst High Intensity Objects (%): 4%
  Population Membrane Permeable-Phenotype (%): 11%
  Population Mitochondria Different-Phenotype (%): 9%
  Population Mitotic Cells (%): 50%
  Population Normal (%): 95%
  Population Pyknosed Nuclei (%): 6%
  Population Tubulin-Different-Phenotype (%): 15%
  Total Cell Count: 193
[1]; [6]
  Population Apoptotic (%): 23%
  Population Fragmented Nuclei (%): 4%
  Population Healthy Nuclei (%): 85%
  Population Hoechst High Intensity Objects (%): 9%
  Population Membrane Permeable-Phenotype (%): 15%
  Population Mitochondria Different-Phenotype (%): 7%
  Population Mitotic Cells (%): 76%
  Population Normal (%): 90%
  Population Pyknosed Nuclei (%): 10%
  Population Tubulin-Different-Phenotype (%): 16%
  Total Cell Count: 143
[1]; [7]
  Population Apoptotic (%): 5%
  Population Fragmented Nuclei (%): 0%
  Population Membrane Permeable-Phenotype (%): 5%
  Population Mitochondria Different-Phenotype (%): 12%
  Population Mitotic Cells (%): 94%
  Population Pyknosed Nuclei (%): 5%
  Population Tubulin-Different-Phenotype (%): 31%
  Total Cell Count: 330
[1]; [8]
  Population Apoptotic (%): 0%
  Population Fragmented Nuclei (%): 2%
  Population Healthy Nuclei (%): 93%
  Population Hoechst High Intensity Objects (%): 3%
  Population Membrane Permeable-Phenotype (%): 6%
  Population Mitochondria Different-Phenotype (%): 23%
  Population Mitotic Cells (%): 100%
  Population Normal (%): 96%
  Population Pyknosed Nuclei (%): 4%
  Population Tubulin-Different-Phenotype (%): 38%
  Total Cell Count: 179
[1]; [9]
  Population Apoptotic (%): 18%
  Population Fragmented Nuclei (%): 4%
  Population Healthy Nuclei (%): 88%
  Population Hoechst High Intensity Objects (%): 4%
  Population Membrane Permeable-Phenotype (%): 8%
  Population Mitochondria Different-Phenotype (%): 10%
  Population Mitotic Cells (%): 81%
  Population Normal (%): 95%
  Population Pyknosed Nuclei (%): 6%
  Population Tubulin-Different-Phenotype (%): 19%
  Total Cell Count: 243
[1]; [10]
  Population Apoptotic (%): 50%
  Population Fragmented Nuclei (%): 5%
  Population Healthy Nuclei (%): 87%
  Population Hoechst High Intensity Objects (%): 8%
  Population Mitochondria Different-Phenotype (%): 19%
  Population Mitotic Cells (%): 50%
  Population Normal (%): 91%
  Population Tubulin-Different-Phenotype (%): 12%
  Total Cell Count: 168
[2]; 0 h, replicate number 1, timepoint 0 hours
  Growth Rate: 1
[2]; 0 h, replicate number 2, timepoint 0 hours
  Growth Rate: 0
[2]; 6 h, replicate number 1, timepoint 6 hours
  Growth Rate: 0
[2]; 12 h, replicate number 1, timepoint 12 hours
  Growth Rate: 0
[2]; 18 h, replicate number 1, timepoint 18 hours
  Growth Rate: 0
[2]; 24 h, replicate number 1, timepoint 24 hours
  Growth Rate: 0
